Source: PubChem BioAssay (several laboratories)
DAGLB inh: DAGLB lipase inhibitors, primary screen, biochemical, fluorescence, HTS | HEK293T DAGLB membrane lysate, EnzChek fluorogenic substrate | inhibition, % at 5.17 µM | 340,000 compounds, 0.059% hits | Diacylglycerol lipase-beta (Homo sapiens), Q8NCG7; in the data active = inhibition above about 34%;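 note: 0% = enzyme with vehicle and 100% = wells lacking enzyme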
Granule exo inh: LAMP-1 surface exposure blockers, TALL-104 cells – cell-based, flow cytometry, MLPCN library, primary screen; TALL-104 LAMP-1 surface exposure; cells stimulated with thapsigargin and PMA; inhibition, % at 10 µM; 360,000 compounds, 0.66% hits; AID 651702, 2012;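 active = inhibition above about 55%, limit read from the data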
FGF22 binding: binders of human FGF22 protein, primary screen, FGF22 synaptogenesis inhibitor project, biophysical, thermal shift, single point. activity (Tm shift, normalised), % at 9.99 µM. Fibroblast growth factor 22 (Homo sapiens), Q9HCT0. recombinant FGF22 thermal shift, SYPRO orange fluorescence; percent of sucrose octasulfate shift, DMSO zero. AID 651658, 2012. 340,000 compounds, 1.5% hits;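 active = mean Tm shift, scaled 0 neutral to 100 positive control, at about 1.3% or above, every replicate too, limit read from the data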
MT1-MMP act inh: blockers of MT1-MMP proenzyme processing, primary screen, HT1080 RFP-PRO-GFP cells, GFP/RFP fluorescence; GFP/RFP ratio fluorescence, overnight; percent of plate control window, DMSO zero; GFP/RFP ratio change, % at 20 µM; 360,000 compounds, 0.061% hits; AID 651647, 2012;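 active = GFP/RFP ratio change of at least 30% with cell ATP level not reduced by more than half and red fluorescence within 50% of control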
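Test system: HT1080 cells expressing an RFP-PRO-GFP fluorescent reporter construct / Compound dosing: single-point 20 µM compound, 1% DMSO / Schedule: cells overnight before dosing, compound overnight, 37 °C, 5% CO2 / Evaluation: GFP/RFP fluorescence ratio / Control set: DMSO and RFP-L50D-GFP cell wells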
VLA-4 inh: inhibition in human VLA-4 binding assay, primary screen, VLA-4 allosteric modulator project, MLPCN library, flow cytometry, VLA-4 expressing cells. AID 2557, 2010. ligand binding flow cytometry. Integrin alpha-4 (Homo sapiens), P13612. 330,000 compounds, 0.2% hits. inhibition, % (about 7 µM as worked out from the volumes in the protocol); in the data active = inhibition above about 50%
ABCB6 inh MLPCN: ABCB6 transporter inhibitors, primary screen, K562-ABCB6 cells, flow cytometry, MLPCN library; K562-ABCB6 porphyrin accumulation, 1 h; stronger effect = lower value; 360,000 compounds, 0.19% hits; ATP-binding cassette sub-family B member 6 (Homo sapiens), Q9NP58; fluorescence ratio to DMSO, % at 10 µM;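 active = fluorescence ratio to DMSO below 75%, the collection mean minus 3 SD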;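 note: signal is porphyrin accumulated inside mitochondria; 100% equals median channel fluorescence of DMSO control wells; lower ratio means ABCB6 inhibition with less porphyrin fluorescence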
Target sequence (Q9NP58 whole entry, looked up): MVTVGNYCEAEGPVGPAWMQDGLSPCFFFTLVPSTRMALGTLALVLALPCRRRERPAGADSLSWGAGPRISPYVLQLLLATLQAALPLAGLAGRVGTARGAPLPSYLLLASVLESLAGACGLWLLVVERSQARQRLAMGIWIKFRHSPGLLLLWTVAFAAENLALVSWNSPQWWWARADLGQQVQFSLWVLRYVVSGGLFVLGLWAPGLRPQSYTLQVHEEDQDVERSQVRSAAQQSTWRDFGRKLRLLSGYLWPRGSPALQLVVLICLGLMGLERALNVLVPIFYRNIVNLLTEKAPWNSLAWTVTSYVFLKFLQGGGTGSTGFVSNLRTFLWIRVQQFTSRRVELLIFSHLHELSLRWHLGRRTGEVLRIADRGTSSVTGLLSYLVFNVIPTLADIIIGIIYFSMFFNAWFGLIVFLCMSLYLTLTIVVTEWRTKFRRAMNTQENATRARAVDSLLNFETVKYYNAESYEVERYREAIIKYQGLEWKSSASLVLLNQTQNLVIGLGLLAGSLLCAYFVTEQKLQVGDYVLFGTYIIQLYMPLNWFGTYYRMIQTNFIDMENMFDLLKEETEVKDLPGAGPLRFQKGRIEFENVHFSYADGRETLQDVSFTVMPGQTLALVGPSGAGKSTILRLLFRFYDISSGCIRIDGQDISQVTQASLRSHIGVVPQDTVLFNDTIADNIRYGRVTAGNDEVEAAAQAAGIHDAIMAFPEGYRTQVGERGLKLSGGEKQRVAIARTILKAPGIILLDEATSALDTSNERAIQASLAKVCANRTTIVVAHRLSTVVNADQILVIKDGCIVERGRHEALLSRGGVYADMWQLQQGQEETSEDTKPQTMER
Exocytosis CP01: inhibitors of lytic granule exocytosis, confirmation, TALL-104 cells, flow cytometry, Cherry Pick01. shares compounds with Granule exo inh. LAMP-1 externalization; stimulated with PMA plus thapsigargin. inhibition, % at 10 µM. 1,500 compounds, 11% hits. AID 651954, 2012; in the data active = inhibition above about 60%;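 note: 0% = stimulated vehicle wells and 100% = unstimulated wells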
Active calls of the source: *; · = not tested or not shown. Only some compounds are listed: those with a hit (about 2% of all), similar ones and a draw of the others.

SMILES	DAGLB inh	Granule exo inh	FGF22 binding	MT1-MMP act inh	VLA-4 inh	ABCB6 inh MLPCN	Exocytosis CP01
O=C(Nc1cc(F)ccc1F)N1C[C@H]2[C@@H](c3ccccc31)[C@@H](CO)N2Cc1cccnc1	·	·	0	·	·	·	·
O=C(CCN1CCN(c2ccc([N+](=O)[O-])cc2)CC1)c1ccc(Cl)cc1	1	84*	1	-1	1	95	-8
COc1ccc(OC)c(NC(=O)Nc2ccc(O)c3ccccc23)c1	-2	82*	0	0	8	95	-9
Cc1ccc(/C=C/C(=O)Nc2ccc(S(N)(=O)=O)cc2)o1	0	-2	0	-7	15	97	·
Oc1c(I)cc(I)c2cccnc12	22	74*	0	-9	-8	98	-14
COc1ccccc1C(=O)Nc1c2c(nn1-c1cccc(C)c1C)CS(=O)(=O)C2	-1	71*	·	-4	8	97	-1
C[C@H](CO)N1C[C@H](C)[C@H](CN(C)C(=O)Nc2ccc3c(c2)OCO3)Oc2ccc(NS(=O)(=O)c3ccc(Cl)cc3)cc2C1=O	·	·	-1	·	·	·	·
O=[N+]([O-])c1ccc2nc(/C=C/c3ccc(Cl)cc3)[nH]c2c1	-3	91*	·	16	4	95	88*
Cc1ccc(OCCCC(=O)NCc2ccco2)cc1	-3	-4	·	1	-9	91	·
COc1ccc(OC)c(C2=Nn3c(nnc3C3CCCCC3)SC2)c1	-5	73*	·	1	-4	95	-11
Cc1ccc(-n2c(CCc3ccccc3)nnc2SCC(=O)NCc2ccccc2)cc1C	2	68*	·	-3	2	99	13
O=C(COc1ccc(Br)cc1CNCCc1ccccc1)NCc1ccccc1	1	67*	0	-4	-3	85	-2
COc1cccc(OC)c1OCCCN1CCC(Cc2ccccc2)CC1	0	68*	0	2	6	96	-12
CCCCN(CC)C(=O)CSc1nc2n[nH]c(C)c2c(=N)n1-c1cccc(C)c1	-1	62*	0	5	13	100	-10
COc1ccc(N(CC(=O)NCCSc2ccccc2)S(=O)(=O)c2ccccc2)c(OC)c1	0	-2	0	-2	-3	95	·
COc1ccc(CN2CCc3c([nH]c4ccccc34)C2)cc1Br	-11	4	0	2	2	108	·
CC(C)=CCN1CCN(Cc2nc(-c3ccc(F)cc3)cs2)CC1CCO (stereo not given)	0	-1	0	13	·	95	·
Cc1cccc(-c2nc(CS(=O)CC(=O)NCCc3ccc(Cl)cc3)c(C)o2)c1 (stereo not given)	-3	58*	-1	4	0	96	-4
CCOC(=O)c1nnn2c1nc(N(CC)CC)c1ccccc12	3	74*	0	-1	-5	99	-12
C[C@H](CO)N1C[C@H](C)[C@H](CN(C)C(=O)Nc2ccc(C(F)(F)F)cc2)Oc2ccc(NC(=O)CCCCCC(=O)Nc3ccccc3N)cc2C1=O	·	·	-1	·	·	·	·
[O-][n+]1ccccc1/C=C/c1ccccc1	1	-6	0	0	5	97	·
CCOC(=O)N1CCN(CCC(=O)c2ccc(Br)cc2)CC1	3	88*	0	-2	26	93	8
CCOc1ccc(S(=O)(=O)n2cc(-c3ccccc3)c(N)n2)cc1	-4	67*	0	1	14	91	-7
CCCCC[C@@H](C)N1C[C@H](COCc2ccccc2)Oc2cc(N3CC[C@@H](N(C)C)C3)ccc2S1(=O)=O	·	74*	0	-1	·	99	72*
CCn1c(=O)c2cc(C(=O)NCCC(C)C)sc2c2ccccc21	-3	71*	0	4	6	96	-8
SMILES	DAGLB inh	Granule exo inh	FGF22 binding	MT1-MMP act inh	VLA-4 inh	ABCB6 inh MLPCN	Exocytosis CP01
CCn1c2c(c3cc(Br)ccc31)CCC/C2=N\O	-4	6	·	-5	-5	104	·
CCCCCCCn1c2c(c(=N)c3ccccc31)CCC2	4	71*	0	-28	-8	97	-9
CC(=O)N(C)C[C@H]1Oc2cc(C#Cc3ccccc3)ccc2S(=O)(=O)N([C@@H](C)CO)C[C@@H]1C	·	·	0	·	·	·	·
Cc1ccc(NCC(O)C(O)C(O)CO)cc1C (stereo not given)	-4	2	·	-1	-1	95	·
Cc1ccc2nc(-c3ccc(NC(=S)NC(=O)C(C)C)cc3)sc2c1	2	49	0	0	22	99	·
CC(=O)Nc1ccc(S(=O)(=O)N2CCN(Cc3ccccn3)CC2)cc1	1	-2	·	4	-9	96	·
Cc1noc(C)c1NC(=O)Nc1ccc2c(c1)CC(=O)N([C@@H](C)CO)C[C@@H](C)[C@H](CN(C)S(=O)(=O)c1cn(C)cn1)O2	·	·	0	·	·	·	·
CCCCC[C@H](O)/C=C/[C@H]1[C@H](O)CC(=O)[C@@H]1CCCCCCC(=O)O	·	·	·	·	-4	·	·
COc1ccc2oc(=N)c(-c3nnc4n3CCCCC4)cc2c1	3	56*	·	1	33	95	-13
O=C(N[C@H]1CC[C@H](CCn2cc(-c3cccnc3)nn2)O[C@@H]1CO)c1ccccc1F	·	·	0	·	·	·	·
CCOc1cc(CNC(C)(C)CO)cc(Br)c1OCc1ccc(Cl)cc1Cl	-1	66*	·	-8	21	83	35
Cc1ccc2c3c(cccc13)-c1ccccc1C2=O	-4	97*	0	-14	-4	98	77*
CCCCCCNC(=O)CC(c1ccccc1)c1cc(Br)ccc1O (stereo not given)	-27	66*	·	-10	1	97	30
